# Experimental data: ChEMBL document CHEMBL1275449, “Potent in vitro antifungal activities of naturally occurring acetylenic acids” (Antimicrob Agents Chemother, 2008)
# Columns and labels:
# [1] = tested on: Trichophyton rubrum; assay: Antifungal activity against Trichophyton rubrum ATCC 10218 by CLSI method; format: functional, organism-based
# Outline: (§1)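 Growth scraped from 1- to 6-week-old potato dextrose slants and filtered through Miracloth. Diluted in 5% Alamar blue-RPMI 1640 (MOPS pH 7.0) to 2.7 × 10⁴ CFU/ml. Eleven twofold dilutions in duplicate. Fluorescence at 544 nm excitation/590 nm emission read before and after 35°C, 5 days. IC50 fitted from percent growth. MIC taken as no detectable growth; MFC from clear or blue wells plated on PD agar.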
# [2] = tested on: Trichophyton rubrum; assay: Antifungal activity against Trichophyton rubrum ATCC MYA-4438 by CLSI method; format: functional, organism-based; outline: as §1
# [3] = tested on: Trichophyton mentagrophytes; assay: Antifungal activity against Trichophyton mentagrophytes ATCC 9533 by CLSI method; format: functional, organism-based; outline: as §1
# [4] = tested on: Trichophyton mentagrophytes; assay: Antifungal activity against Trichophyton mentagrophytes ATCC MYA-4439 by CLSI method; format: functional, organism-based; outline: as §1
# [5] = tested on: Cryptococcus neoformans; assay: Antifungal activity against Cryptococcus neoformans ATCC 90113 after 72 hrs by CLSI method; format: functional, organism-based; settings: ATCC 90113, 72 h
# Outline: (§2)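 SD broth replaced RPMI because growth in RPMI was poor; other CLSI conditions were kept. Inoculum was 1.5 × 10³ CFU/ml from colonies on SD agar, checked by plating. Twofold serial dilutions (11 concentrations) in 20% DMSO-saline were tested in duplicate. OD530 was read before and after incubation at 35°C for 72 h. Percent growth gave IC50; the MIC is the lowest concentration with no detectable growth.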
# [6] = tested on: Candida tropicalis; assay: Antifungal activity against Candida tropicalis ATCC 750 after 48 hrs by CLSI method; format: functional, organism-based; settings: ATCC 750, 48 h
# Outline: (§3)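 Yeast suspensions made from 3-5 colonies off 24-72 h SD agar plates in saline. They were diluted by OD630 standard curve in RPMI 1640 (0.2% dextrose, 0.03% glutamine, 0.165 M MOPS, pH 7.0) to 1.5 × 10³ CFU/ml. Twofold dilutions (11 concentrations, 20% DMSO-saline) run in duplicate. OD530 read before and after 35°C, 48 h. Line values are top test concentrations; no-growth endpoints give MIC/MFC.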
# [7] = tested on: Candida parapsilosis; assay: Antifungal activity against Candida parapsilosis ATCC 22019 after 48 hrs by CLSI method; format: functional, organism-based; settings: Lodderomyces parapsilosis, ATCC 22019, 48 h; outline: as §3
# [8] = tested on: Pichia kudriavzevii; assay: Antifungal activity against Candida krusei ATCC 6258 after 48 hrs by CLSI method; format: functional, organism-based; settings: ATCC 6258, 48 h
# Outline: (§4)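 Candida inocula came from 24–72-h SD agar colonies suspended in saline. They were diluted by OD630 standard curve into RPMI 1640 (0.2% dextrose, 0.03% glutamine, 0.165 M MOPS, pH 7.0) to 1.5 × 10³ CFU/ml. Compounds were run as 11 twofold dilutions in 20% DMSO-saline, in duplicate, at 35°C for 48 h, with OD530 read before and after. Percent growth at the top concentration, IC50, MIC, and MFC (SD agar plating) were derived.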
# [9] = tested on: Candida albicans; assay: Antifungal activity against Fluconazole resistant Candida albicans clinical isolate 17 after 48 hrs by CLSI method; format: functional, organism-based
# Outline: (§5)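 CLSI broth microdilution. Colonies from 24–72 h SD agar suspended in saline and sized by OD630 standard curve. Inoculum 1.5 × 10³ CFU/ml (final) in RPMI 1640 (0.2% dextrose, 0.03% glutamine, 0.165 M MOPS, pH 7.0). Twofold dilutions (11 levels) from 20% DMSO-saline, in duplicate. 35°C for 48 h, OD530 read before and after. IC50 fitted from % growth. MIC: no detectable growth. MFC: subculture onto SD agar.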
# [10] = tested on: Candida albicans; assay: Antifungal activity against Fluconazole resistant Candida albicans clinical isolate 1 after 48 hrs by CLSI method; format: functional, organism-based; outline: as §5
# [11] = tested on: Candida albicans; assay: Antifungal activity against Candida albicans ATCC 200955 after 48 hrs by CLSI method; format: functional, organism-based; settings: ATCC 200955, 48 h; outline: as §5
# [12] = tested on: Candida albicans; assay: Antifungal activity against Candida albicans ATCC 90028 after 48 hrs by CLSI method; format: functional, organism-based; settings: ATCC 90028, 48 h; outline: as §5
# [13] = tested on: Candida albicans; assay: Antifungal activity against Candida albicans ATCC 32354 after 48 hrs by CLSI method; format: functional, organism-based; settings: ATCC 32354, 48 h; outline: as §5
# [14] = tested on: SK-MEL; assay: Cytotoxicity against human SK-MEL cells up to 32 uM by neutral red method; format: cell-based
# Outline: (§6)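 Neutral red uptake cytotoxicity, top concentration 32 μM.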
# [15] = tested on: KB; assay: Cytotoxicity against human KB cells up to 32 uM by neutral red method; format: cell-based; outline: as §6
# [16] = tested on: BT-549; assay: Cytotoxicity against human BT549 cells up to 32 uM by neutral red method; format: cell-based; outline: as §6
# [17] = tested on: SK-OV-3; assay: Cytotoxicity against human SKOV3 cells up to 32 uM by neutral red method; format: cell-based; outline: as §6
# [18] = tested on: Vero; assay: Cytotoxicity against African green monkey Vero cells up to 32 uM by neutral red method; format: cell-based; settings: chlorocebus sabaeus; outline: as §6
# [19] = tested on: LLC-PK1; assay: Cytotoxicity against pig LLC-PK1 cells up to 32 uM by neutral red method; format: cell-based, Sus scrofa; outline: as §6
# [20] = tested on: Candida albicans; assay: Antifungal activity against Candida albicans ATCC 14053 after 48 hrs by CLSI method; format: functional, organism-based; settings: ATCC 14053, 48 h; outline: as §5
# [21] = tested on: Candida albicans; assay: Antifungal activity against Candida albicans ATCC 60193 after 48 hrs by CLSI method; format: functional, organism-based; settings: ATCC 60193, 48 h; outline: as §5
# [22] = tested on: Aspergillus niger; assay: Antifungal activity against Aspergillus niger ATCC 16404 after 48 h by CLSI method; settings: ATCC 16404, 48 h
# [23] = tested on: Aspergillus flavus; assay: Antifungal activity against Aspergillus flavus ATCC 204304 after 48 h by CLSI method; settings: ATCC 204304, 48 h
# [24] = tested on: Aspergillus fumigatus; assay: Antifungal activity against Aspergillus fumigatus ATCC 90906 after 48 h by CLSI method; settings: ATCC 90906, 48 h
# [25] = tested on: Aspergillus fumigatus; assay: Antifungal activity against Aspergillus fumigatus ATCC 204305 after 48 h by CLSI method; settings: ATCC 204305, 48 h
# [26] = tested on: Cryptococcus neoformans; assay: Antifungal activity against Cryptococcus neoformans ATCC 66031 after 72 hrs by CLSI method; format: functional, organism-based; settings: ATCC 66031, 72 h; outline: as §2
# [27] = tested on: Nakaseomyces glabratus; assay: Antifungal activity against Candida glabrata ATCC 90030 after 48 hrs by CLSI methodCandida glabrata; format: functional, organism-based; settings: ATCC 90030, 48 h; outline: as §4
compound,measurement,setting,value
CCCCCC#CCC#CCC#CCC#CCCCC(=O)O,IC50,[1],8.4 µM
same,MIC,[1],15.8 µM
same,IC50,[2],2.9 µM
same,MIC,[2],31.7 µM
same,IC50,[3],14.2 µM
same,MIC,[3],21.1 µM
same,IC50,[4],6.7 µM
same,MIC,[4],31.7 µM
same,IC50,[5],> 169 µM
same,IC50,[6],27.7 µM
same,IC50,[7],5.4 µM
same,MIC,[7],63.3 µM
same,IC50,[8],> 169 µM
same,IC50,[9],3.5 µM
same,MIC,[9],42.2 µM
same,IC50,[10],1.7 µM
same,MIC,[10],42.2 µM
same,IC50,[11],2 µM
same,MFC,[11],21.1 µM
same,MIC,[11],5.3 µM
same,IC50,[12],5 µM
same,MIC,[12],42.2 µM
same,IC50,[13],4 µM
same,MIC,[13],31.7 µM
same,Activity,[14],Non-toxic
same,Activity,[15],Non-toxic
same,Activity,[16],Non-toxic
same,Activity,[17],Non-toxic
same,Activity,[18],Non-toxic
same,Activity,[19],Non-toxic
same,IC50,[20],8.1 µM
same,MIC,[20],63.3 µM
same,IC50,[21],4.5 µM
same,MIC,[21],63.3 µM
same,IC50,[22],100 µM
same,IC50,[23],> 169 µM
same,IC50,[24],13.3 µM
same,MIC,[24],84.5 µM
same,IC50,[25],10 µM
same,MIC,[25],84.5 µM
CC(=O)N1CCN(c2ccc(OCC3COC(Cn4ccnc4)(c4ccc(Cl)cc4Cl)O3)cc2)CC1 (stereo not drawn) [KETOCONAZOLE],IC50,[1],0.02 µM
same,MIC,[1],0.04 µM
same,IC50,[2],0.01 µM
same,MIC,[2],0.08 µM
same,IC50,[3],0.2 µM
same,MIC,[3],0.4 µM
same,IC50,[4],0.1 µM
same,MIC,[4],0.7 µM
same,IC50,[26],0.02 µM
same,MFC,[26],0.59 µM
same,MIC,[26],0.15 µM
same,IC50,[5],0.1 µM
same,MFC,[5],1.2 µM
same,MIC,[5],0.3 µM
same,IC50,[6],0.04 µM
same,MIC,[6],0.19 µM
same,IC50,[7],0.04 µM
same,MIC,[7],0.13 µM
same,IC50,[8],0.4 µM
same,MIC,[8],1.1 µM
same,IC50,[27],0.7 µM
same,MIC,[27],4.7 µM
same,IC50,[9],0.3 µM
same,IC50,[10],< 0.01 µM
same,MIC,[10],0.1 µM
same,IC50,[11],< 0.01 µM
same,MIC,[11],0.01 µM
same,IC50,[12],< 0.01 µM
same,MIC,[12],0.01 µM
same,IC50,[13],0.01 µM
same,MIC,[13],0.03 µM
same,IC50,[20],0.01 µM
same,MIC,[20],0.02 µM
same,IC50,[21],0.01 µM
same,MIC,[21],0.02 µM
same,IC50,[22],6 µM
same,MIC,[22],9.4 µM
same,IC50,[23],2.8 µM
same,MIC,[23],4.7 µM
same,IC50,[24],3.2 µM
same,MIC,[24],7.1 µM
same,IC50,[25],2.7 µM
same,MIC,[25],4.7 µM
